Results from ChEMBL document CHEMBL1132472, “Synthesis and pharmacological evaluation of some 8-cyanopyrido[3', 2':4,5]thieno[3,2-d]triazine derivatives as inhibitors of nitric oxide and eicosanoid biosynthesis” (J Med Chem, 1999).

Columns and labels:
[1] = molecular target: Prostaglandin G/H synthase 1 (Homo sapiens) (UniProt P23219); assay: In vitro activity at a concentration of 10 uM against Prostaglandin G/H synthase 1
In short: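 Microsomes were prepared by 2000g spin for 5 min, then 100000g for 100 min, both at 4 °C. Microsomes (20 µg protein/tube) were incubated with arachidonic acid plus compound at 10 µM or vehicle. TXB₂ formed was measured by radioimmunoassay.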

[2] = molecular target: T1, Prostaglandin G/H synthase 2 (Mus musculus) (UniProt Q05769); assay: In vitro activity at a concentration of 10 uM against Prostaglandin G/H synthase 2
T1 sequence (whole entry): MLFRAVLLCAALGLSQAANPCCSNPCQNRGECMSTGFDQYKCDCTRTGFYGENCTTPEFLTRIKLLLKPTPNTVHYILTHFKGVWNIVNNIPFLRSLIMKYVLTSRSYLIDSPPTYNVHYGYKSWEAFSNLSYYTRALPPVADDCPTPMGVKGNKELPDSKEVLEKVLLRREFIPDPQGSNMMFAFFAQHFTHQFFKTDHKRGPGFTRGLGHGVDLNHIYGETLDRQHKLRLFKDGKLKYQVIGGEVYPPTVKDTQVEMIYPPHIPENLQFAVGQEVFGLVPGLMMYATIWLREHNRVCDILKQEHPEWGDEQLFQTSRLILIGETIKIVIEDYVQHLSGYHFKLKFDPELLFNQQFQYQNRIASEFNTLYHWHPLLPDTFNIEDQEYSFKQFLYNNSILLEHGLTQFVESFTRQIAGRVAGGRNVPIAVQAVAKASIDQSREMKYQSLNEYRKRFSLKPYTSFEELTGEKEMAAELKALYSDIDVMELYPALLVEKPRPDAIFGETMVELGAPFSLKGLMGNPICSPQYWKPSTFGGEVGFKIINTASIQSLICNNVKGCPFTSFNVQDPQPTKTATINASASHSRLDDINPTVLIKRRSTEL

[3] = molecular target: T2, Nitric oxide synthase, inducible (Mus musculus) (UniProt P29477); assay: In vitro activity at a concentration of 10 uM against Inducible nitric oxide synthase (iNOS)
T2 sequence (whole entry): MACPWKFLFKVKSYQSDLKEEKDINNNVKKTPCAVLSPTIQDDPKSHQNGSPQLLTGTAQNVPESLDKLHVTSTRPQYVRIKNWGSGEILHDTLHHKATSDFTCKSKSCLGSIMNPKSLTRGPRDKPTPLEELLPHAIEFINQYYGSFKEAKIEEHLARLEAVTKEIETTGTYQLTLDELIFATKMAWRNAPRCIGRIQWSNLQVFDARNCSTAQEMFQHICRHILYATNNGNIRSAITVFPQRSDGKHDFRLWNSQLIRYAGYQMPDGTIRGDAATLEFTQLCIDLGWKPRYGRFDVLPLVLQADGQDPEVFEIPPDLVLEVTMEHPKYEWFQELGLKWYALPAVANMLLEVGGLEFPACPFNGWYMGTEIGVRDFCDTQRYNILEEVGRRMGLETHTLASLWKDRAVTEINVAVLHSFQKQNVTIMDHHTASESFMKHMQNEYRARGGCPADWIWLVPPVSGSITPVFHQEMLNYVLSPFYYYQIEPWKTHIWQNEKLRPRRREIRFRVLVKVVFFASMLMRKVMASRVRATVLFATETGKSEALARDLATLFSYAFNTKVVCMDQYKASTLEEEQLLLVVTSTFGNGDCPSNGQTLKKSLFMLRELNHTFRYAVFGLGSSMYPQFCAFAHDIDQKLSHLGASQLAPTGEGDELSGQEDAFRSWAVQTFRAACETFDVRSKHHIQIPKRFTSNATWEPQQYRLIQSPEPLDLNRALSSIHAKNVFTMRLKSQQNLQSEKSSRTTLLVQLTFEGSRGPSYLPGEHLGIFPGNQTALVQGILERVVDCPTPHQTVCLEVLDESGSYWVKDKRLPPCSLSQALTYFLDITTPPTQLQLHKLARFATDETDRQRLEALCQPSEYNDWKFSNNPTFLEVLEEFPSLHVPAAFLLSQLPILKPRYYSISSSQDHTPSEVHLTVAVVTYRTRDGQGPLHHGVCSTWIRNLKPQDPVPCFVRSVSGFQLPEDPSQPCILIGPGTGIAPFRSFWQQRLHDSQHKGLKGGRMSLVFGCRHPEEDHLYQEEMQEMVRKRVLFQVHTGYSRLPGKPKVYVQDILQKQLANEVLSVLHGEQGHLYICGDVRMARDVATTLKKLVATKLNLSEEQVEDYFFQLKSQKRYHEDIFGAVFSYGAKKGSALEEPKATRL

[4] = organism: Mus musculus; assay: (§1) Ability to inhibit the generation of NO by stimulated murine peritoneal macrophages; format: functional; parameters: concentration or dose not given beside the values
In short: (§2)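 Thioglycolate-elicited mouse peritoneal macrophages (lavage 4 days after ip 10% thioglycolate), adhered 2 h at 37 °C in arginine (1 mM)-containing buffered medium with 10% FBS. Cells stimulated with E. coli LPS 10 µg/mL for 24 h at 37 °C with test compound or vehicle. Supernatant nitrite measured fluorimetrically. IC50 from ≥4 concentrations (n = 6). Mean ± SEM.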

[5] = organism: Mus musculus; assay: (§3) Ability to inhibit the accumulation of PGE-2 in stimulated murine peritoneal macrophages; format: functional; parameters: concentration or dose not given beside the values
In short: (§4)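 Mouse peritoneal macrophages were elicited by ip thioglycolate (10%) and collected by lavage 4 days later. Adherent cells were stimulated with E. coli LPS (10 µg/mL) at 37 °C for 24 h with compound or vehicle. Supernatant PGE₂ was measured by radioimmunoassay. IC50 was calculated from at least four significant concentrations (n = 6).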

[6] = organism: Mus musculus; assay: as §1; format: functional, organism-based; in short: as §2
[7] = organism: Mus musculus; assay: Compound was evaluated to inhibit Nitrite accumulation in simulated macrophages; format: functional
[8] = organism: Mus musculus; assay: Compound was evaluated to inhibit PGE-2 accumulation in simulated macrophages; format: functional
In short: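 Adherent thioglycolate-elicited mouse peritoneal macrophages were stimulated with E. coli LPS (10 µg/mL) for 24 h at 37 °C in the presence of compound at 10 µM or vehicle. Supernatant PGE₂ was measured by radioimmunoassay and expressed as % inhibition, mean ± SEM, n = 6-9.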

[9] = organism: Mus musculus; assay: as §3; format: functional; in short: as §4

Sequence of Prostaglandin G/H synthase 1 (Homo sapiens) (P23219 whole entry): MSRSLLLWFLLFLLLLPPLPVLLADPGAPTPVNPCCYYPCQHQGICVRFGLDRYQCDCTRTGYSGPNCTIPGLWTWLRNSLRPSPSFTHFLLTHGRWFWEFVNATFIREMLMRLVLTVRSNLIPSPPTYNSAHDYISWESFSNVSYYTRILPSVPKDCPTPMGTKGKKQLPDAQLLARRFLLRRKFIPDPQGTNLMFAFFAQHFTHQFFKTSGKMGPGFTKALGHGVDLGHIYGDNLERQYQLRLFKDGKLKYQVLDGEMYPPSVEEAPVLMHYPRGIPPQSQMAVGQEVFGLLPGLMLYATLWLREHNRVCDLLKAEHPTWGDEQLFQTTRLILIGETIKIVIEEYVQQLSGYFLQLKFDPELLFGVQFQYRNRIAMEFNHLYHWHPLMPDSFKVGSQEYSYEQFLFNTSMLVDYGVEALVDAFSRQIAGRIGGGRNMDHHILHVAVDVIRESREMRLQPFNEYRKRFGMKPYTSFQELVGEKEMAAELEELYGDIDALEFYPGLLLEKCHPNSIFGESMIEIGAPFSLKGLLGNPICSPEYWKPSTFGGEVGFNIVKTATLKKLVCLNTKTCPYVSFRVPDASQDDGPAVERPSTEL

Compound | Activity ((ng of TXB2) (mg of protein)-1) [1] | Activity ((ng of PGE2) (mg of protein)-1) [2] | Activity (pM of citrulline min-1 (mg of protein)-1) [3] | Inhibition [4] | Inhibition [5] | IC50 [6] | IC50 [7] | IC50 [8] | IC50 [9]
CC(=O)c1ccc(N2CCN(c3nnnc4c3sc3nc(N5CCC(C)CC5)c(C#N)cc34)CC2)cc1 | 127 | 14.3 | 12.5 | 42.6% | 45.6% | – | – | – | –
N#Cc1cc2c(nc1NCc1ccccc1)sc1c(Br)nnnc12 | – | – | – | 12.2% | 0.4% | – | – | – | –
N=C(N)NN [PIMAGEDINE] | – | – | 5.4 | – | – | 25100 nM | – | – | –
N#Cc1cc2c(nc1NCc1ccccc1)sc1c(N3CCOCC3)nnnc12 | – | – | – | 41.1% | 28.5% | – | – | – | –
CC1CCN(c2nnnc3c2sc2nc(N4CCOCC4)c(C#N)cc23)CC1 | 130 | 13 | 13.1 | 88.7% | 89.6% | – | 3400 nM | 600 nM | –
COc1ccc2c(c1)c(CC(=O)O)c(C)n2C(=O)c1ccc(Cl)cc1 | 63.8 | – | – | – | – | – | – | – | –
CC(=O)c1ccc(N2CCN(c3nnnc4c3sc3nc(N5CCOCC5)c(C#N)cc34)CC2)cc1 | 142 | 16.6 | 14.2 | 45.6% | 34.6% | – | – | – | –
CS(=O)(=O)Nc1ccc([N+](=O)[O-])cc1OC1CCCCC1 [NS-398] | – | – | – | – | – | – | – | – | 3.1 nM
CC(=O)c1ccc(N2CCN(c3nc4sc5c(Cl)nnnc5c4cc3C#N)CC2)cc1 | 104 | – | 14.1 | 44.7% | 94.5% | 11200 nM | – | – | 900 nM
CC1CCN(c2nc3sc4c(N5CCC(C)CC5)nnnc4c3cc2C#N)CC1 | 124 | 13.9 | 12.4 | 37.8% | 52.1% | – | – | – | –
CC(=O)c1ccc(N2CCN(c3nnnc4c3sc3nc(N5CCN(Cc6ccccc6)CC5)c(C#N)cc34)CC2)cc1 | 134 | 15.8 | 13.5 | 51.6% | 50.1% | – | – | – | –
N#Cc1cc2c(nc1N)sc1c(Cl)nnnc12 | – | – | – | 13.9% | 1% | – | – | – | –
CC1CCN(c2nc3sc4c(Cl)nnnc4c3cc2C#N)CC1 | 130 | – | – | 6.1% | 49% | – | – | – | –
N#Cc1cc2c(nc1N1CCOCC1)sc1c(N3CCNCC3)nnnc12 | 149 | 16.5 | 15.1 | 43.3% | 31.3% | – | – | – | –
C[C@@H]1C[C@H]2[C@@H]3CCC4=CC(=O)C=C[C@]4(C)[C@@]3(F)[C@@H](O)C[C@]2(C)[C@@]1(O)C(=O)CO [DEXAMETHASONE] | – | – | – | – | – | 35.8 nM | – | – | 1 nM
CN1CCN(c2nnnc3c2sc2nc(NCc4ccccc4)c(C#N)cc23)CC1 | – | – | – | 14.1% | 56.4% | – | – | – | –
N#Cc1cc2c(nc1N1CCC(Cc3ccccc3)CC1)sc1c(Cl)nnnc12 | 128 | – | 13.1 | 48.8% | 57.9% | – | – | – | –
N#Cc1cc2c(nc1N1CCOCC1)sc1c(Cl)nnnc12 | 112 | – | 14 | 51.8% | 59.5% | – | – | – | –
CN1CCN(c2nnnc3c2sc2nc(N4CCN(Cc5ccccc5)CC4)c(C#N)cc23)CC1 | 123 | 14.6 | 13.1 | 50.6% | 55.1% | – | – | – | –
N#Cc1cc2c(nc1N1CCOCC1)sc1c(N3CCSCC3)nnnc12 | – | – | – | 31.4% | 36.1% | – | – | – | –
